Each compound was assayed against Bifunctional dihydrofolate reductase-thymidylate synthase (Plasmodium falciparum K1, UniProt P13922, S108N) (assay: Inhibition of the S108N mutant of dihydrofolate reductase (DHFR)). Details: not given.
Method in brief: (§1)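 Assay at 25 °C: 50 mM TES pH 7.0, 75 mM β-mercaptoethanol, 1 mg/mL BSA, 100 µM H2folate and 100 µM NADPH. NADPH oxidation followed at 340 nm. Ki derived from IC50 as Ki(1+[S]/Km), assuming competitive inhibition.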

Chain of Bifunctional dihydrofolate reductase-thymidylate synthase (Plasmodium falciparum K1, UniProt P13922, S108N) (P13922 whole entry, looked up, stated change not applied): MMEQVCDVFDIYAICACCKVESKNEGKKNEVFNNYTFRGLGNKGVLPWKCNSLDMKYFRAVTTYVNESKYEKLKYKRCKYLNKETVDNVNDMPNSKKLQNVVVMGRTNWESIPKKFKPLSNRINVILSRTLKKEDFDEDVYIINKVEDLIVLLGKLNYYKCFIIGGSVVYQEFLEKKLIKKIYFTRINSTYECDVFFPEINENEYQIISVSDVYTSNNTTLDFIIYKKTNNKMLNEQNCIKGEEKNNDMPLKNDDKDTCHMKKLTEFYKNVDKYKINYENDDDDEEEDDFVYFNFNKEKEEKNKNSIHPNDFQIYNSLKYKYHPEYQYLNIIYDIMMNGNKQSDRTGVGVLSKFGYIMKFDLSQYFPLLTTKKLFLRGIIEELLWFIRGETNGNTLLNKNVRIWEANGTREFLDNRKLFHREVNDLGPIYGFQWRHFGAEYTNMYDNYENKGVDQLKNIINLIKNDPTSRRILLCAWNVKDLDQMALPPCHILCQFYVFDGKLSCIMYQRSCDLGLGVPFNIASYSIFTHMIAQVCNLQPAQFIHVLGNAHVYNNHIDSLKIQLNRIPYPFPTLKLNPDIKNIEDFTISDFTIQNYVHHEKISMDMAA

Row | SMILES | Ki
1 | CCc1nc(N)nc(N)c1-c1ccc2c(c1)OCO2 | 17.2 nM
2 | Nc1ncc(-c2ccc(Cl)cc2)c(N)n1 | 369 nM
3 | Cc1nc(N)nc(N)c1-c1cccc(Cl)c1 | 3.2 nM
4 | CCc1nc(N)nc(N)c1-c1ccc(-c2ccccc2)cc1 | 421 nM
5 | CCc1nc(N)nc(N)c1-c1ccc(C)cc1 | 10.6 nM
6 | CCc1nc(N)nc(N)c1-c1ccc(Cl)cc1Cl | 1170 nM
7 | Nc1ncc(-c2cccc(Cl)c2)c(N)n1 | 26.3 nM
8 | COC(=O)CCCc1nc(N)nc(N)c1-c1cccc(Cl)c1 | 1.7 nM

These compounds were tested on Plasmodium falciparum (assay: Relative antiplasmodial activity (IC50) compared to Pyr against Plasmodium falciparum K1CB1 DHFR double-mutant (C59R/S108N)). Details: not given.
Format: functional

Row | SMILES | Relative activity
9 | CCc1nc(N)nc(N)c1-c1ccc(-c2ccccc2)cc1 | 0.1
10 | CCc1nc(N)nc(N)c1-c1ccc(C)cc1 | 0.4

What follows are compounds tested on Plasmodium falciparum (assay: In vitro relative antiplasmodial activity (IC50) compared to Pyr against Plasmodium falciparum TM4/8.2 wild-type). Details: not given.
Format: functional

Row | SMILES | Relative activity
11 | CCc1nc(N)nc(N)c1-c1ccc(-c2ccccc2)cc1 | 163.8
12 | CCc1nc(N)nc(N)c1-c1ccc(C)cc1 | 1.2

Each compound was assayed against Bifunctional dihydrofolate reductase-thymidylate synthase (Plasmodium falciparum K1) (UniProt P13922) (assay: Inhibition of mutant C59R+S108N dihydrofolate reductase (DHFR) relative to Pyr). Details: not given.
Chain of Bifunctional dihydrofolate reductase-thymidylate synthase (Plasmodium falciparum K1) (P13922 whole entry, looked up): as the sequence (P13922 whole entry, looked up, stated change not applied) above

Row | SMILES | Relative activity
13 | CCc1nc(N)nc(N)c1-c1ccc2c(c1)OCO2 | 0.6
14 | Nc1ncc(-c2ccc(Cl)cc2)c(N)n1 | 10.3
15 | CCc1nc(N)nc(N)c1-c1ccc(Cl)cc1Cl | 21.2

These compounds were tested on KB (assay: Cytotoxicity against human epidermoid carcinoma KB cell.). Details: not given.
Format: functional, cell-based

Row | SMILES | IC50
16 | CCc1nc(N)nc(N)c1-c1ccc(Cl)cc1 [PYRIMETHAMINE] | 109000 nM
17 | CCOc1cc(Cc2cnc(N)nc2N)ccc1OCc1ccccc1 | 47000 nM
18 | COc1cc(Cc2cnc(N)nc2N)cc(OC)c1OC [TRIMETHOPRIM] | > 250000 nM
19 | CCCCOc1cc(Cc2cnc(N)nc2N)ccc1OCc1cc(OC)c(OC)c(OC)c1 | > 50000 nM
20 | COc1cc(COc2ccc(Cc3cnc(N)nc3N)cc2)cc(OC)c1OC | > 250000 nM

What follows are compounds tested against Bifunctional dihydrofolate reductase-thymidylate synthase (Plasmodium falciparum K1) (UniProt P13922) (assay: Inhibition of the C59R+S108N mutant of dihydrofolate reductase (DHFR) relative to Pyr.). Details: not given.
Method in brief: (§2)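 Assayed at 25 °C in 50 mM TES pH 7.0, 75 mM β-mercaptoethanol, 1 mg/mL BSA, with 100 µM H2folate and 100 µM NADPH. A340 was followed. Ki was derived from IC50 = Ki(1+[S]/Km), assuming competitive inhibition.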

Row | SMILES | Relative activity
21 | CCc1nc(N)nc(N)c1-c1ccc(-c2ccccc2)cc1 | 13.5
22 | CCc1nc(N)nc(N)c1-c1ccc(C)cc1 | 0.3

What follows are compounds tested against Bifunctional dihydrofolate reductase-thymidylate synthase (Plasmodium falciparum K1) (UniProt P13922) (assay: Inhibition of the S108N mutant of dihydrofolate reductase (DHFR) relative to Pyr.). Details: not given.
Method in brief: as §2

Row | SMILES | Relative activity
23 | CCc1nc(N)nc(N)c1-c1ccc(-c2ccccc2)cc1 | 14.7
24 | CCc1nc(N)nc(N)c1-c1ccc(C)cc1 | 0.4

Each compound was assayed on Plasmodium falciparum (assay: In vitro antiplasmodial activity (IC50) against Plasmodium falciparum wtTM4/8.2). Details: not given.
Format: functional, organism-based

Row | SMILES | IC50
25 | CCc1nc(N)nc(N)c1-c1ccc(Cl)cc1 [PYRIMETHAMINE] | 80 nM
26 | CCOc1cc(Cc2cnc(N)nc2N)ccc1OCc1ccccc1 | 500 nM
27 | CCc1nc(N)nc(N)c1-c1ccc(OCc2ccc(Cl)cc2Cl)c(OC)c1 | 3700 nM
28 | CCCCOc1cc(Cc2cnc(N)nc2N)ccc1OCc1cc(OC)c(OC)c(OC)c1 | 440 nM
29 | CCc1nc(N)nc(N)c1-c1ccc2c(c1)OCO2 | 400 nM
30 | Nc1ncc(-c2ccc(Cl)cc2)c(N)n1 | 2300 nM
31 | Cc1nc(N)nc(N)c1-c1cccc(Cl)c1 | 2400 nM
32 | CCc1nc(N)nc(N)c1-c1ccc(-c2ccccc2)cc1 | 13100 nM
33 | CCc1nc(N)nc(N)c1-c1ccc(C)cc1 | 100 nM
34 | CCc1nc(N)nc(N)c1-c1ccc(Cl)cc1Cl | 11300 nM
35 | Nc1ncc(-c2cccc(Cl)c2)c(N)n1 | 6000 nM
36 | COc1cc(COc2ccc(Cc3cnc(N)nc3N)cc2)cc(OC)c1OC | 700 nM
37 | COC(=O)CCCc1nc(N)nc(N)c1-c1cccc(Cl)c1 | 800 nM

What follows are compounds tested against Bifunctional dihydrofolate reductase-thymidylate synthase (Plasmodium falciparum K1) (UniProt P13922) (assay: Inhibition of the wild-type dihydrofolate reductase (DHFR) relative to Pyr.). Details: not given.
Method in brief: as §2

Row | SMILES | Relative activity
38 | CCc1nc(N)nc(N)c1-c1ccc(-c2ccccc2)cc1 | 313
39 | CCc1nc(N)nc(N)c1-c1ccc(C)cc1 | 0.7

The compounds below were run on Bifunctional dihydrofolate reductase-thymidylate synthase (Plasmodium falciparum K1), P13922 [UNDEFINED MUTATION] (assay: Ratio of Inhibition of the C59R+S108N mutant of dihydrofolate reductase (DHFR) to inhibition of wild type dihydrofolate reductase.). Details: not given.
Chain of Bifunctional dihydrofolate reductase-thymidylate synthase (Plasmodium falciparum K1), P13922 [UNDEFINED MUTATION] (P13922 whole entry, looked up, stated change not applied): as above

Row | SMILES | Ratio
40 | CCc1nc(N)nc(N)c1-c1ccc2c(c1)OCO2 | 31.5
41 | Nc1ncc(-c2ccc(Cl)cc2)c(N)n1 | 232
42 | Cc1nc(N)nc(N)c1-c1cccc(Cl)c1 | 1.6
43 | CCc1nc(N)nc(N)c1-c1ccc(-c2ccccc2)cc1 | 3.9
44 | CCc1nc(N)nc(N)c1-c1ccc(C)cc1 | 36.8
45 | CCc1nc(N)nc(N)c1-c1ccc(Cl)cc1Cl | 90.6
46 | Nc1ncc(-c2cccc(Cl)c2)c(N)n1 | 5
47 | COC(=O)CCCc1nc(N)nc(N)c1-c1cccc(Cl)c1 | 5.6

Each compound was assayed against Bifunctional dihydrofolate reductase-thymidylate synthase (Plasmodium falciparum K1) (UniProt P13922) (assay: Inhibition of Plasmodium falciparum wild-type dihydrofolate reductase (DHFR) relative to Pyrimethamine.). Details: not given.

Row | SMILES | Relative activity
48 | CCc1nc(N)nc(N)c1-c1ccc2c(c1)OCO2 | 1.8
49 | Nc1ncc(-c2ccc(Cl)cc2)c(N)n1 | 4
50 | Cc1nc(N)nc(N)c1-c1cccc(Cl)c1 | 3.2
51 | CCc1nc(N)nc(N)c1-c1ccc(Cl)cc1Cl | 21
52 | Nc1ncc(-c2cccc(Cl)c2)c(N)n1 | 10.5
53 | COC(=O)CCCc1nc(N)nc(N)c1-c1cccc(Cl)c1 | 0.8

What follows are compounds tested on Bifunctional dihydrofolate reductase-thymidylate synthase (Plasmodium falciparum K1), P13922 [UNDEFINED MUTATION] (assay: Ratio of Inhibition of the S108N mutant of dihydrofolate reductase (DHFR) to inhibition of wild type dihydrofolate reductase.). Details: not given.

Row | SMILES | Ratio
54 | CCc1nc(N)nc(N)c1-c1ccc2c(c1)OCO2 | 15.6
55 | Nc1ncc(-c2ccc(Cl)cc2)c(N)n1 | 154
56 | Cc1nc(N)nc(N)c1-c1cccc(Cl)c1 | 1.7
57 | CCc1nc(N)nc(N)c1-c1ccc(-c2ccccc2)cc1 | 2.2
58 | CCc1nc(N)nc(N)c1-c1ccc(C)cc1 | 26.5
59 | CCc1nc(N)nc(N)c1-c1ccc(Cl)cc1Cl | 93.1
60 | Nc1ncc(-c2cccc(Cl)c2)c(N)n1 | 4.2
61 | COC(=O)CCCc1nc(N)nc(N)c1-c1cccc(Cl)c1 | 3.4

Each compound was assayed on BC (assay: Cytotoxicity against human breast cancer cells.). Details: not given.
Format: functional, cell-based

Row | SMILES | IC50
62 | CCc1nc(N)nc(N)c1-c1ccc(Cl)cc1 [PYRIMETHAMINE] | > 250000 nM
63 | CCOc1cc(Cc2cnc(N)nc2N)ccc1OCc1ccccc1 | 100000 nM
64 | COc1cc(Cc2cnc(N)nc2N)cc(OC)c1OC [TRIMETHOPRIM] | > 250000 nM
65 | COc1cc(COc2ccc(Cc3cnc(N)nc3N)cc2)cc(OC)c1OC | > 250000 nM

Each compound was assayed against Bifunctional dihydrofolate reductase-thymidylate synthase (Plasmodium falciparum K1) (UniProt P13922) (assay: Inhibition of mutant S108N dihydrofolate reductase (DHFR) relative to Pyr). Details: not given.

Row | SMILES | Relative activity
66 | CCc1nc(N)nc(N)c1-c1ccc2c(c1)OCO2 | 0.6
67 | Nc1ncc(-c2ccc(Cl)cc2)c(N)n1 | 12.9
68 | CCc1nc(N)nc(N)c1-c1ccc(Cl)cc1Cl | 41

The compounds below were run against Bifunctional dihydrofolate reductase-thymidylate synthase (Plasmodium falciparum K1, UniProt P13922) (assay: Inhibition of the C59R+S108N mutant of dihydrofolate reductase (DHFR)). Details: not given.
Chain of Bifunctional dihydrofolate reductase-thymidylate synthase (Plasmodium falciparum K1, UniProt P13922) (P13922 whole entry): as the sequence (P13922 whole entry, looked up, stated change not applied) above
Method in brief: as §1

Row | SMILES | Ki
69 | CCc1nc(N)nc(N)c1-c1ccc2c(c1)OCO2 | 34.6 nM
70 | Nc1ncc(-c2ccc(Cl)cc2)c(N)n1 | 556 nM
71 | Cc1nc(N)nc(N)c1-c1cccc(Cl)c1 | 3.1 nM
72 | CCc1nc(N)nc(N)c1-c1ccc(-c2ccccc2)cc1 | 730 nM
73 | CCc1nc(N)nc(N)c1-c1ccc(C)cc1 | 14.7 nM
74 | CCc1nc(N)nc(N)c1-c1ccc(Cl)cc1Cl | 1140 nM
75 | Nc1ncc(-c2cccc(Cl)c2)c(N)n1 | 31.6 nM
76 | COC(=O)CCCc1nc(N)nc(N)c1-c1cccc(Cl)c1 | 2.8 nM

Each compound was assayed on Vero (assay: Cytotoxicity by the selective inhibition against African green monkey kidney […] (vero cells).). Details: Chlorocebus sabaeus.
Format: functional, cell-based

Row | SMILES | IC50
77 | CCOc1cc(Cc2cnc(N)nc2N)ccc1OCc1ccccc1 | > 250000 nM
78 | COc1cc(Cc2cnc(N)nc2N)cc(OC)c1OC [TRIMETHOPRIM] | > 50000 nM
79 | CCCCOc1cc(Cc2cnc(N)nc2N)ccc1OCc1cc(OC)c(OC)c(OC)c1 | > 50000 nM
80 | COc1cc(COc2ccc(Cc3cnc(N)nc3N)cc2)cc(OC)c1OC | > 250000 nM

What follows are compounds tested on Plasmodium falciparum (assay: IC50 ratio against Plasmodium falciparum K1CB1/TM4). Details: not given.
Format: functional

Row | SMILES | Ratio
81 | CCc1nc(N)nc(N)c1-c1ccc2c(c1)OCO2 | 53.8
82 | Nc1ncc(-c2ccc(Cl)cc2)c(N)n1 | 11.4
83 | Cc1nc(N)nc(N)c1-c1cccc(Cl)c1 | 2
84 | CCc1nc(N)nc(N)c1-c1ccc(-c2ccccc2)cc1 | 0.3
85 | CCc1nc(N)nc(N)c1-c1ccc(C)cc1 | 127
86 | CCc1nc(N)nc(N)c1-c1ccc(Cl)cc1Cl | 2
87 | Nc1ncc(-c2cccc(Cl)c2)c(N)n1 | 1.5
88 | COC(=O)CCCc1nc(N)nc(N)c1-c1cccc(Cl)c1 | 45.4

Source: ChEMBL document CHEMBL1135602 (J Med Chem, 2002)
